Data on 20 compounds can be found in ChEMBL document CHEMBL3259584, “Antiproliferative novel isoxazoles: modeling, virtual screening, synthesis, and bioactivity evaluation” (Eur J Med Chem, 2014).

One experiment has as its system MCF7. Briefly: Antiproliferative activity against human MCF7 cells after 5 days by coulter counter analysis. The conditions noted are these: MCF7, 120 h. It counts as functional, cell-based. In a few lines: (§1)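 Mouse brain endothelial cells (MBEC), HeLa and MCF-7 were maintained in DMEM with 10 mM Hepes and 10% FBS. Cells were seeded at 10,000 cells per cm2. After 16 h the medium was replaced with fresh medium containing 5-fold serial dilutions of compound. On day 5 cells were trypsinized and counted electronically. IC50 was taken as the concentration halving cell number relative to untreated control counts.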

Experiment [1] in a line: Antiproliferative activity against human HMEC1 cells after 5 days by coulter counter analysis. It counts as cell-based. The conditions noted are these: HMEC-1, 120 h. The method, boiled down:
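HMEC-1 human microvascular endothelial cells were grown in EGM-2 MV endothelial medium and plated at 10,000 cells per cm2. After 16 h they received fresh medium with 5-fold dilutions of compound. On day 5 cells were trypsinized and counted with a Coulter counter. IC50 was the concentration reducing cell count by 50% relative to control cultures.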

A short description of experiment [2]: Antiproliferative activity against MBEC after 5 days by coulter counter analysis. On the set-up: species or system Mus musculus. The method, boiled down:
as §1

The next experiment concerns HeLa. In words: Antiproliferative activity against human HeLa cells after 5 days by coulter counter analysis. The experiment is classed as functional, cell-based. The conditions noted are these: 120 h. The method, boiled down: as §1

Each structure is given as a SMILES string. Bounds are passed on as bounds.

As for `COc1ccc(-c2cc(-c3ccc(OC)cc3)on2)cc1`, the IC50 (with MCF7; in experiment [1]; in experiment [2]; with HeLa) was over 100 µM each time.
As to `COc1ccc(-c2noc(-c3ccc(OC)cc3)c2C)cc1`, the IC50 (with MCF7; in experiment [1]; in experiment [2]; in the experiment with HeLa) was over 100 µM each time.
`CCc1c(-c2ccc(OC)cc2)noc1-c1ccc(OC)cc1`: the IC50 (with MCF7; in experiment [1]; in experiment [2]; in the experiment with HeLa) was over 100 µM each time.
Consider `COc1ccc(-c2cc(-c3ccc([N+](=O)[O-])cc3)on2)cc1`, for which the IC50 (in the experiment with MCF7; in experiment [1]; in experiment [2]; in the experiment with HeLa) was over 100 µM throughout.
For the compound `Oc1ccc(-c2cc(-c3ccc(O)cc3)on2)cc1`, the IC50 (usually the concentration needed to halve the response being measured) was 5.2 µM with MCF7, 6.3 µM in experiment [1], 2.5 µM in experiment [2] and 6 µM in the experiment with HeLa.
Regarding `Cc1c(-c2ccc(O)cc2)noc1-c1ccc(O)cc1`, the IC50 in the experiment on MCF7 came out at 48 µM; in experiment [1] it was 47 µM; in experiment [2] it was 19 µM; in the experiment on HeLa, 15 µM.
Regarding `CCc1c(-c2ccc(O)cc2)noc1-c1ccc(O)cc1`, the IC50 in the experiment on MCF7 is 9.8 µM; in experiment [1] it was 9.7 µM; in experiment [2] it was 13 µM; in the experiment on HeLa, 16 µM.
`O=[N+]([O-])c1ccc(-c2cc(-c3ccc(O)cc3)no2)cc1`: the IC50 in the experiment on MCF7 was determined as 53 µM; in experiment [1], 27 µM; in experiment [2], 42 µM; in the experiment on HeLa it was 57 µM.
For `COc1ccc(-c2noc3c2CCc2cc(OC)ccc2-3)cc1`, the IC50 (in the experiment on MCF7; in experiment [1]; in experiment [2]; in the experiment on HeLa) was over 100 µM each time.
`COc1ccc(-c2noc3c2CCc2cc(OC)c(OC)cc2-3)cc1`: the IC50 (with MCF7; in experiment [1]; in experiment [2]; in the experiment on HeLa) was over 100 µM throughout.
For the compound `COc1ccc2c(c1)CCc1c(-c3ccc(OC)c(OC)c3)noc1-2`, the IC50 (in the experiment on MCF7; in experiment [1]; in experiment [2]; with HeLa) was over 100 µM throughout.
Consider `COc1ccc(-c2noc3c2CCc2cc(OC)c(OC)cc2-3)cc1OC`, for which the IC50 came out at 0.36 µM in the experiment on MCF7, 0.56 µM in experiment [1], 1.1 µM in experiment [2] and 0.59 µM with HeLa.
The like results for `Oc1ccc(-c2noc3c2CCc2cc(O)c(O)cc2-3)cc1` were, in that order, 2.1 µM, 7.4 µM, 6.8 µM and 10 µM.
In the case of `Oc1ccc(-c2noc3c2CCc2cc(O)c(O)cc2-3)cc1O`, the IC50 in the experiment on MCF7 was determined as 2.1 µM; in experiment [1] it was 4.2 µM; in experiment [2], 10 µM; with HeLa, 9.1 µM.
The like results for `COc1ccc2c(c1)CCc1c(-c3ccc(SC(F)(F)F)cc3)noc1-2` were, in that order, over 100 µM, over 100 µM, over 100 µM and over 100 µM.
`Oc1ccc2c(c1)CCc1c(-c3ccc(SC(F)(F)F)cc3)noc1-2`: the IC50 is 81 µM in the experiment with MCF7, 65 µM in experiment [1], 67 µM in experiment [2] and 55 µM in the experiment on HeLa.
For the compound `COc1ccc2c(c1)CCc1c(-c3ccc(F)cc3)noc1-2`, the IC50 is over 100 µM with MCF7, over 100 µM in experiment [1], over 100 µM in experiment [2] and 34 µM in the experiment on HeLa.
For `Oc1ccc(-c2noc3c2CCc2cc(O)ccc2-3)cc1`, the IC50 in the experiment on MCF7 is 3.1 µM; in experiment [1], 6.7 µM; in experiment [2], 4.6 µM; in the experiment with HeLa, 3.3 µM.
The like results for `Oc1ccc2c(c1)CCc1c(-c3ccc(O)c(O)c3)noc1-2` were, in that order, 0.72 µM, 0.42 µM, 0.96 µM and 0.97 µM.
Regarding `Oc1ccc2c(c1)CCc1c(-c3ccc(F)cc3)noc1-2`, the IC50 with MCF7 is over 100 µM; in experiment [1] it was 46 µM; in experiment [2] it was 38 µM; with HeLa, over 100 µM.
